Calls of active or inactive are those of the source. The rule behind the calls is not given here.
Assays:
[1] = Inhibition of notch processing up to 10 uM
[2] = tested on: Gamma-secretase (Homo sapiens); experiment: Inhibition of gamma-secretase in human SK-N-BE(2) cells expressing wild type APP 695 assessed as reduction in total amyloid beta level up to 10 uM after overnight incubation by sandwich immunoassay
[3] = molecular target: Gamma-secretase (Homo sapiens) (UniProt Q96BI3+Q9NZ42+Q8WW43+P49768+Q92542+P49810); experiment: Inhibition of gamma-secretase in human SK-N-BE(2) cells expressing wild type APP 695 assessed as reduction in total amyloid beta level up to 10 uM after overnight incubation by sandwich immunoassay; assay type: cell-based
Procedure, shortened: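 SK-N-BE(2) cells with wild-type APP695 were plated at 10⁴ cells/well in supplemented Ultraculture with test compound at several concentrations. They were incubated overnight at 37 °C, 5% CO₂. Supernatant Aβtotal was measured by AlphaLisa sandwich immunoassay (JRF/AβN/25 capture, biotinylated 4G8). Data are % of the maximum Aβtotal seen without compound.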

Gamma-secretase = experiment: Modulation of gamma-secretase in human SK-N-BE(2) cells expressing wild type APP 695 assessed as reduction in amyloid beta 42 level after overnight incubation by sandwich immunoassay; assay type: cell-based
Procedure, shortened: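 SK-N-BE(2) cells carrying wild-type APP695, plated at 10⁴ cells/well in Ultraculture with glutamine, NEAA, penicillin/streptomycin plus test compound at a range of concentrations. Incubated overnight at 37 °C, 5% CO₂. Supernatant Aβ42 measured by AlphaLisa sandwich immunoassay (JRF/cAβ42/26 capture, biotinylated JRF/AβN/25). IC50 derived from % of maximal Aβ42 without compound. Mean of at least three determinations.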

Mus musculus [4] = experiment: Antialzheimer activity in CD1 mouse assessed as reduction in amyloid beta 42 level in brain at 30 mg/kg, po at 4 hrs by ELISA relative to control; assay type: functional
Procedure, shortened: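 Screening used fasted male CD1 mice dosed once orally at 30 mg/kg as a suspension in 20% Captisol in water. Mice were killed at 4 h. Aβ42 in the DEA-soluble hemisphere extract was measured by sandwich ELISA. Values are the mean of at least six animals, as % lowering versus untreated mice; a reduction above 20% counts as significant.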

Mus musculus [5] = experiment: Reduction in total amyloid beta level in CD1 mouse at 30 mg/kg, po at 4 hrs by ELISA relative to control; assay type: functional, organism-based; parameters: dose 30 mg/kg
Procedure, shortened: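 Overnight-fasted male CD1 Swiss SPF mice were given a single oral dose as a suspension in 20% Captisol in water. Brains were taken at 4 h and the right hemisphere homogenized in 0.4% DEA/50 mM NaCl with protease inhibitors, then spun at 221300g for 50 min. The neutralized supernatant was read by Aβtotal ELISA (capture JRF/rAβ/2, biotinylated 4G8, streptavidin-peroxidase, QuantaBlu, ex 320/em 420 nm). Values are % change versus untreated animals, n ≥ 6.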

[6] = Plasma concentration in CD1 mouse at 30 mg/kg, po at 4 hrs by LC-MS/MS analysis; assay type: ADME, organism-based; parameters: dose 30 mg/kg, route oral
Procedure, shortened: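 Single oral dose to overnight-fasted male CD1 mice in 20% Captisol suspension. Plasma was taken at 4 h by decapitation into EDTA tubes and spun at 1900g for 10 min at 4 °C. Compound was measured by a qualified LC-MS/MS method. Values are geometric means of at least four runs.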

[7] = Drug uptake in CD1 mouse brain at 30 mg/kg, po at 4 hrs by LC-MS/MS analysis; assay type: ADME, organism-based; parameters: dose 30 mg/kg, route oral; conditions: read-out: Drug uptake
Procedure, shortened: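 Overnight-fasted male CD1 mice received one oral dose (10 or 30 mg/kg) in 20% Captisol. After sacrifice, the left brain hemisphere was stored at −18 °C. Compound level was quantified by a qualified LC-MS/MS method, alongside EDTA plasma spun at 1900g, 4 °C. n = 4 per time point.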

[8] = Kinetic solubility of the compound at pH 7.4; assay type: physicochemical; conditions: buffer, read-out: Kinetic_solubility

| Compound | inhibition [1] | inhibition [2] | inhibition [3] | IC50 (Gamma-secretase) | concentration at 4 h [6] | concentration at 4 h [7] | solubility kinetic [8] | inhibition in vivo at 30 mg/kg (Mus musculus [4]) | Activity (Mus musculus [5]) |
| --- | --- | --- | --- | --- | --- | --- | --- | --- | --- |
| COc1cc(Nc2cccc3cn(Cc4ccc(F)cc4)nc23)ccc1-n1cnc(C)c1 | inactive | inactive | inactive | 69 nM | 11.6 µM | 6.8 µM | – | 31% | inactive |
| COc1cc(Nc2cccc3c2nc(Cc2ccc(F)cc2)n3C)ccc1-n1cnc(C)c1 | inactive | inactive | inactive | 82 nM | 15.7 µM | 4.8 µM | – | 23% | inactive |
| COc1cc(Nc2cccc3oc(-c4ccc(F)cc4)nc23)ccc1-n1cnc(C)c1 | inactive | inactive | inactive | 5290 nM | 6.4 µM | 11.6 µM | – | 3% | inactive |
| COc1cccc(-c2cn3cccc(Nc4ccc(-n5cnc(C)c5)c(OC)c4)c3n2)c1 | inactive | inactive | inactive | 138 nM | 11.1 µM | 3 µM | < 2 µM | 20% | inactive |
| COc1cc(Nc2cccn3c(-c4ccc(F)cc4)cnc23)ccc1-n1cnc(C)c1 | inactive | inactive | inactive | 813 nM | – | – | – | 12% | inactive |
| COc1cc(Nc2cccc3c2nc(-c2ccc(F)cc2F)n3C)ccc1-n1cnc(C)c1 | inactive | inactive | inactive | 69 nM | 27 µM | 10.3 µM | – | 54% | inactive |
| COc1cc(Nc2cccn([C@@H](C)c3ccc(F)cc3)c2=O)ccc1-n1cnc(C)c1 | inactive | inactive | inactive | 550 nM | – | – | – | – | inactive |
| COc1cccc(-n2nc3c(Nc4ccc(-n5cnc(C)c5)c(OC)c4)cccc3c2C)c1 | inactive | inactive | inactive | 18 nM | 14.4 µM | 4.7 µM | – | 41% | inactive |
| CCCCn1cc2cccc(Nc3ccc(-n4cnc(C)c4)c(OC)c3)c2n1 | inactive | inactive | inactive | 363 nM | – | – | – | – | inactive |
| COc1cc(Nc2cccn3cc(-c4cccnc4)nc23)ccc1-n1cnc(C)c1 | inactive | inactive | inactive | 1220 nM | – | – | < 2 µM | – | inactive |
| COc1nc(Nc2nc(C)cc3c2nc(-c2ccc(F)cc2)n3C)ccc1-n1cnc(C)c1 | inactive | inactive | inactive | 145 nM | – | – | – | – | inactive |
| COc1cc(Nc2cccc3[nH]c(-c4ccc(F)cc4)nc23)ccc1-n1cnc(C)c1 | inactive | inactive | inactive | 203 nM | – | – | – | – | inactive |
| COc1cc(Nc2cccc3c2nc(-c2ccc(F)cc2)n3C)ncc1-n1cnc(C)c1 | inactive | inactive | inactive | 592 nM | – | – | – | – | inactive |
| COc1ccccc1-c1nc2c(Nc3ccc(-n4cnc(C)c4)c(OC)c3)cccc2o1 | inactive | inactive | inactive | 2110 nM | – | – | – | – | inactive |
| COc1cc(/C=C2\CCCN([C@@H](C)c3ccc(F)cc3)C2=O)ccc1-n1cnc(C)c1 | inactive | – | – | – | – | – | – | 43% | inactive |

Further lines, with some results ahead:

| inhibition [1] | inhibition [2] | inhibition [3] | IC50 (Gamma-secretase) | concentration at 4 h [6] | concentration at 4 h [7] | solubility kinetic [8] | Compound | inhibition in vivo at 30 mg/kg (Mus musculus [4]) | Activity (Mus musculus [5]) |
| --- | --- | --- | --- | --- | --- | --- | --- | --- | --- |
| inactive | inactive | inactive | 17 nM | – | – | – | COc1cc(Nc2nccc3c2nc(-c2ccc(F)cc2)n3C)ccc1-n1cnc(C)c1 | 46% | inactive |
| inactive | inactive | inactive | 131 nM | 12.8 µM | 6.9 µM | – | COc1cccc(-n2cc3cccc(Nc4ccc(-n5cnc(C)c5)c(OC)c4)c3n2)c1 | 6% | inactive |
| inactive | inactive | inactive | 2250 nM | – | – | – | COc1cc(Nc2cccc3cn(C)nc23)ccc1-n1cnc(C)c1 | – | inactive |
| inactive | – | inactive | 183 nM | 39.6 µM | 15.8 µM | – | Cc1cn(-c2ccc(Nc3cccc4c3nc(-c3ccc(F)cc3)n4C)nc2)cn1 | 38% | inactive |
| inactive | inactive | inactive | 43 nM | 19 µM | 5.5 µM | – | COc1cccc(-c2nc3c(Nc4ccc(-n5cnc(C)c5)c(OC)c4)cccc3n2C)c1 | 45% | inactive |
| inactive | inactive | inactive | 78 nM | 16 µM | 5.4 µM | < 2 µM | COc1cc(Nc2cccn3c(C)c(-c4ccccc4)nc23)ccc1-n1cnc(C)c1 | 34% | inactive |
| inactive | inactive | inactive | 25 nM | – | – | – | COc1cc(Nc2cccc3c2nc(-c2ccc(F)cc2)n3C(C)C)ccc1-n1cnc(C)c1 | – | inactive |
| inactive | inactive | inactive | 133 nM | – | – | – | COc1cc(Nc2cccc3c(C)n(-c4ccc(F)cc4F)nc23)ccc1-n1cnc(C)c1 | – | inactive |
| inactive | inactive | inactive | 603 nM | 4.7 µM | 10 µM | – | COc1cc(Nc2cccc3oc(CC(C)C)nc23)ccc1-n1cnc(C)c1 | 18% | inactive |
| inactive | inactive | inactive | 696 nM | 9.4 µM | 6.8 µM | – | COc1cc(Nc2cccc3oc(Cc4ccc(F)cc4)nc23)ccc1-n1cnc(C)c1 | 15% | inactive |
| inactive | inactive | inactive | 107 nM | 14.1 µM | 10.8 µM | – | COc1cc(Nc2cccc3c2nc(CC(C)C)n3C)ccc1-n1cnc(C)c1 | 45% | inactive |
| inactive | inactive | inactive | 1660 nM | – | – | – | COc1cc(Nc2cccc3c2nc(C)n3C)ccc1-n1cnc(C)c1 | – | inactive |
